From PubChem
Shown are actives, neighbours in structure and some others; about 2.2% of the full set was active somewhere.
PMI act hi M6P – PMI (human) activation, high substrate; P34949; coupled PMI enzyme assay, resazurin fluorescence, 20 min; stronger effect = higher value; 1 = untreated enzyme, 0 = substrate-free blank; activation factor at 20 µM; 0.34% of 190,000 active; AID 1216;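 active = activation factor of 2 or more at 20 µM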
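Test system: human phosphomannose isomerase with PGI, G6PDH, diaphorase coupling enzymes / Doses: 20 µM compound, 1% DMSO / Times: enzyme reaction with compound 20 min at room temperature / Measured by: Diaphorase-driven resazurin-to-resorufin fluorescence, excitation 544, emission 590 nm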
Diaph act CS – diaphorase activation or chemical reduction counter-screen; Diaphorase/resazurin coupled assay, resorufin fluorescence, 16 min; stronger effect = higher value; 1 = vehicle wells, 0 = NADH-free wells; activation factor at 20 µM; 0.005% of 190,000 active;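 active = diaphorase activity raised at least twofold by the compound at 20 µM; inactive = activation factor below 2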
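Material: Clostridium kluyveri diaphorase, purified enzyme; Quantity: enzyme 0.07 U/mL final; Medium: HEPES pH 7.4 buffer with MgCl2 and Tween 20; Dosing: single compound dose of 20 µM, 1% DMSO final; Schedule: 16 min reaction at room temperature; Measured by: red resorufin fluorescence at 544/590 nm excitation/emission.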
Diaph inh CS – inhibits diaphorase or chemically oxidizes, flagging diaphorase assay artifacts. diaphorase resazurin-to-resorufin fluorescence, NADH, 16 min; bacterial (C. kluyveri) enzyme, not human. inhibition, % at 20 µM. 0.69% of 190,000 active;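 active = primary screen inhibition at 20 µM above a set limit, cut at about 50% in these data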;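 note: plate controls were DMSO with full reaction for no effect and wells lacking NADH for full effect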
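Assay system – diaphorase enzyme from Clostridium kluyveri · Amount – diaphorase 0.14 U/mL (working solution) · Times – reaction incubation of 16 min at room temperature · Controls – No-NADH positive control and DMSO neutral control · Signal – resorufin fluorescence 544/590 nm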
G6PDH CS – L. mesenteroides G6PDH inhibition counter-screen. 0.12% of 200,000 active. inhibition, % at 5 µM. Purified L. mesenteroides G6PDH, diaphorase/resazurin coupled fluorescence, 45 min. AID 1020; in the data active = inhibition above about 50%
ROMK mod – human ROMK K+ channel modulation, primary screen | 2% of 130,000 active | Tet-inducible ROMK, thallium flux fluorescence; actives lie on both sides | B-score at 10 µM | P48048;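 active = signal ratio slope over the read window, or its plate-corrected B-score, at least 3 SD from the plate mean, either direction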;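 note: B-score of the F/F0 ratio slope over 7 to 12 s after thallium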
Target sequence (P48048 whole entry, looked up): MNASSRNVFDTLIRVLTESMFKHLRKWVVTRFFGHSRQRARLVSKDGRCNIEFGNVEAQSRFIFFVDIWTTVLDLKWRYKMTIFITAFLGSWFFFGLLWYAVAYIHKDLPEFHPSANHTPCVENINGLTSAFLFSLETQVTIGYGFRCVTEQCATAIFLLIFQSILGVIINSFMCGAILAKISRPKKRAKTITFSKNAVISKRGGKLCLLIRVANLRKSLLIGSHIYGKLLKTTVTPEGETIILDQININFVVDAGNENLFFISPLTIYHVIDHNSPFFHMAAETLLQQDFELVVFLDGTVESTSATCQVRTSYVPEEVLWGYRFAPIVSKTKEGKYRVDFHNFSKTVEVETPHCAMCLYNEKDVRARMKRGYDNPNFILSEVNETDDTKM
PMI activator – phosphomannose isomerase (human) activation. P34949. purified human PMI, coupled resazurin fluorescence, 20 min; stronger effect = higher value; 1 = vehicle control, 0 substrate-free wells. activation factor at 20 µM. 0.005% of 190,000 active;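 active = activation factor of 2 or more at 20 µM, relative to plate controls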
ROMK hit retest – human ROMK channel modulation, retest confirmation; shares compounds with ROMK mod; ROMK thallium flux, fluorescence ratio; stronger effect = lower value; normalized thallium flux (F/F0 slope) at 10 µM; 54% of 3,000 active; AID 1917;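 active = Flux at 10 µM at least 3 SD below or above vehicle control mean in one or both replicates; inconclusive = no clear call, values can overlap the other calls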
Active calls of the source: *; ? = inconclusive; . = no result shown.

SMILES	PMI act hi M6P	Diaph act CS	Diaph inh CS	G6PDH CS	ROMK mod	PMI activator	ROMK hit retest
CCOC(=O)CC(NC(=O)C1c2ccccc2Oc2ccccc21)c1ccccc1Cl (centres undefined)	1	0.9	14	8	0.63	0.9	.
O=C(OCn1ncc(Br)c(Br)c1=O)c1ccccc1Cl	1.1	0.9	9	0	-2.1	1	.
COc1ccc(/C=C/C2=Nc3ccccc3NC(C)(C)C2)cc1OC	.	.	.	.	-7.8*	.	0.043*
Cc1nc(SCC(=O)NC(=O)NC(C)C)nc(C)c1C	1.1	1	0	-4	1.9	1	.
COc1cnc(-c2ccccn2)nc1Sc1ccc(C)cc1	1.1	1	-2	8	-4.4*	1.1	?
CCCn1c(=N)n(CC(=O)c2ccc([N+](=O)[O-])cc2)c2ccccc21	1.1	1	4	-6	-4.4*	1.2	0.072
COc1ccc(CNC(=O)CN(Cc2ccc(OC)cc2)C(=O)c2csnn2)cc1	1	1	4	5	-0.17	0.9	.
Fc1ccc(N=C2NN=C(c3cc(F)ccc3F)CS2)cc1	0.8	0.8	18	7	.	0.7	.
O=C(Nc1ccccc1)c1ccc(S(=O)(=O)N2CCCCC2)cc1	1.1	0.9	8	6	.	1.1	.
COc1cc(C(=O)NCc2nnc(SCC(=O)Nc3ccc4c(c3)OCO4)o2)cc(OC)c1OC	1	0.9	9	6	0.055	1	.
COc1cc(Cl)cc(C2NC(=S)NC(c3ccccc3)=C2C(C)=O)c1OCC(=O)O (centres undefined)	1.3	1	-1	9	0.74	1.4	.
CCOc1cccc(NC(=O)CSc2nc(C)c3c(c2C#N)CCCC3)c1	1.1	0.9	9	-4	.	1	0.076
COCCn1nnnc1C(c1cccc(C(F)(F)F)c1)N1CCN(Cc2ccccc2)CC1 (centres undefined)	1.1	0.9	9	12	-3.9*	1	0.054*
C/C(=N\NC(=O)C1COc2ccccc2O1)c1ccc(N2CCOCC2)cc1 (centres undefined)	1	1	2	-4	-0.047	1.1	.
c1ccc2c(c1)OCCOCCOCCOCCOCCOc1ccccc1OCCOCCOCCO2	1.1	0.9	6	-6	-4.8*	1.1	0.042*
O=Cc1s/c(=N\S(=O)(=O)c2ccccc2)n(CCCCl)c1Cl	1	1	3	2	-6.1*	1	0.043*
Cc1ccc(C(C[N+](=O)[O-])n2nc(C)cc2C)cc1 (centres undefined)	1	0.9	5	-1	-2.4	1	0.059*
CC1(C)CC(N=C2C([N+](=O)[O-])=CC=C3C2=NC2(CCCCC2)N3O)CC(C)(C)N1	.	.	.	.	.	.	0.076
CC1CCCCN1CCNC(=O)c1ccc2c(=O)n(CCc3ccccc3)c(=O)[nH]c2c1 (centres undefined)	0.9	0.9	14	1	-0.19	0.9	.
Nc1ccc2c(c1)OC1(CCCCC1)O2	0.5	0.5	48	25	-0.25	0.4	.
Cc1ccc(C)n1-c1ccc(-n2cnnn2)cc1	1.1	0.8	16	6	.	1	0.057*
CCOC(=O)c1[nH]c(C)c(C(=O)N2CCc3ccccc32)c1C	1.1	1	0	3	3.2*	1.1	0.082
Cc1ccc(CCN2C(=O)CCC2(C)C(=O)NC2CCCC2)cc1 (centres undefined)	0.8	0.8	18	10	1	1	0.072
O=C(CCNc1n[nH]c(=O)[nH]c1=O)N/N=C/c1ccc(C(F)(F)F)cc1	1.1	1	4	2	-0.45	1.1	.
NS(=O)(=O)c1ccc(CCNC(=O)c2ccc(C#CC3(O)CCCCC3)cc2)cc1	0.9	0.9	15	8	-0.43	0.9	0.082
SMILES	PMI act hi M6P	Diaph act CS	Diaph inh CS	G6PDH CS	ROMK mod	PMI activator	ROMK hit retest
CCCCC(=O)N/N=C/c1ccc(-c2ccc([N+](=O)[O-])cc2)o1	0.8	0.8	23	22	-0.96	0.8	.
O=C(Nc1ccc2ncccc2c1)c1cc(Cl)ccc1Cl	1.2	0.9	6	-3	-0.38	1.2	.
Cc1cc(NC(=O)CN2C(=O)/C(=C/c3cccc(Br)c3)SC2=S)no1	1.1	1	2	-1	-4.2*	1.1	0.081
O=C1C(=O)N(c2cccc(Cl)c2)C(c2ccccc2[N+](=O)[O-])/C1=C(\O)c1ccccc1 (centres undefined)	1.5	0.9	15	1	.	1	.
CCOC(=O)N1CCC(n2c(SCC(=O)NCc3ccccc3)nc3ccccc3c2=O)CC1	1	0.9	10	-1	0.21	1	.
CCOC(=O)N1CCN(c2ccc(S(=O)(=O)N(Cc3ccccc3)Cc3ccccc3)cn2)CC1	0.8	0.8	20	-41	.	0.8	0.075
COc1cccc(NC(=S)/C(=C(\[O-])c2cc(C)n(-c3ccccc3F)c2C)[n+]2ccc(N(C)C)cc2)c1	0.9	0.9	10	1	-0.042	0.9	.
CCOC(=O)c1cn(CC)c2cc(Cl)c([N+](=O)[O-])cc2c1=O	1.1	0.9	11	-4	.	1.1	.
CN1/C(=C/C=C(C#N)C#N)C=Cc2ccccc21	.	.	.	.	.	.	0.047*
CN(Cc1ccccc1NS(=O)(=O)c1ccc2ccccc2c1)C1CCCCC1	1	0.8	18	1	-2.9*	1.1	?
C#CCOCCOCCOCCNc1nc(N2CCN(C(=O)[C@H]([C@@H](C)O)n3cc(CCCCN)nn3)CC2)nc(N2CCN(C(=O)[C@H](Cc3ccc(O)cc3)n3cc(CCO)nn3)CC2)n1	1.5	1.2	-18	12	2*	1.5	0.083
O=C(O)CCC(NC(=O)C1CCCN1C(=O)OCc1ccccc1)C(=O)O (centres undefined)	1	1.2	-16	17	1.5*	1.1	0.084
C=C1C(C(=O)Nc2cccc(OC)c2)C1C(=O)Nc1cccc(OC)c1 (centres undefined)	0.9	1	0	6	1	0.9	.
N#Cc1c(NC(=O)c2ccccc2Cl)n(Cc2ccccc2)c2nc3ccccc3nc12	0.7	0.6	38	-13	.	0.7	.
Cc1n[nH]c(=O)n1-c1cccc(C(F)(F)F)c1	1	1	0	6	.	1	0.076
C#CCOCCOCCOCCNc1nc(N2CCN(C(=O)Cn3cc(CCCN=C(N)N)nn3)CC2)nc(N2CCN(C(=O)Cn3cc(CCCN=C(N)N)nn3)CC2)n1	1.4	1.3	-29	12	-0.76	1.3	.
Cc1ccc(S(=O)(=O)n2cnc3cc([N+](=O)[O-])ccc32)cc1C	1.1	0.9	5	8	.	1.1	.
CN(C)c1ccnc2c[cH-]cc12.[Fe].c1ccc(-[c-]2[c-](-c3ccccc3)[c-](-c3ccccc3)[c-](-c3ccccc3)[c-]2-c2ccccc2)cc1 (centres undefined)	.	.	.	.	.	.	0.066*
